Series [1] has as its system MT4. Kind of series: Cytotoxicity against human MT4 cells assessed as decrease in cell viability. The series is classed as cell-based. Put shortly:
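MT-4 viability was measured by automated propidium iodide-based cell counting, enumerating total and dead cells in untreated and compound-treated cultures.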

The subject of series [2] is Human alphaherpesvirus 1. Kind of series: Antiviral activity against HSV1 KOS infected in HEL cells assessed as inhibition of virus-induced cytopathicity. The conditions noted are these: Human alphaherpesvirus 1, KOS. The class given is functional, organism-based. Put shortly:
(§1)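 Confluent human embryonic lung fibroblast monolayers inoculated with 100 CCID50 virus. After 1–2 h adsorption, residual virus was removed and cultures were incubated with varying compound concentrations. Cytopathicity was scored once untreated infected controls reached full cytopathicity.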

The test system of a further series is Human alphaherpesvirus 2. Kind of series: Antiviral activity against HSV2 G infected in HEL cells assessed as inhibition of virus-induced cytopathicity. The class given is functional, organism-based. Particulars: Human alphaherpesvirus 2, strain G. Put shortly:
as §1

Series [3] concerns Human alphaherpesvirus 1. Kind of series: Antiviral activity against acyclovir […]-resistant thymidine kinase-deficient HSV1 KOS infected in HEL cells assessed as inhibition of virus-induced cytopathicity. The series is classed as functional, organism-based. The conditions noted are these: Human alphaherpesvirus 1, KOS. The procedure, abridged:
as §1

Series [4] in a line: Cytotoxicity against HEL cells assessed as concentration required to cause alteration in cell alteration by microscopically. The series is classed as cell-based. The conditions noted are these: human.
The test system of another series is HEL. The experiment in a line: Cytotoxicity against HEL cells assessed as inhibition of cell proliferation. The class given is cell-based. The conditions noted are these: Homo sapiens.
In series [5] the test system is Human immunodeficiency virus 1. Kind of series: Antiviral activity against HIV1 3B/Lai infected in human CEM cells assessed as inhibition of virus-induced cytopathicity after 4 days. The class given is functional, organism-based. Particulars: Human immunodeficiency virus 1, 3B/Lai, CCRF-CEM, 96 h. Put shortly: (§2)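 Human CEM cells (~3 × 10^5 cells/mL) infected with 100 CCID50 per mL of HIV-1(IIIB) or HIV-2(ROD), then seeded into wells holding compound dilutions. Incubated 4 days at 37°C. Giant cell formation was scored microscopically.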

Series [6] concerns Human immunodeficiency virus 2. The experiment in a line: Antiviral activity against HIV2 ROD infected in human CEM cells assessed as inhibition of virus-induced cytopathicity after 4 days. The class given is functional, organism-based. The conditions noted are these: Human immunodeficiency virus 2, ISOLATE ROD, CCRF-CEM, 96 h. Put shortly:
as §2

Series [7] concerns Human immunodeficiency virus 1. The experiment in a line: Antiviral activity against HIV1 3B/Lai infected in human MT4 cells assessed as suppression of p24 production after 3 days. The series is classed as functional, organism-based. Particulars: Human immunodeficiency virus 1, 3B/Lai, MT4, 72 h. The procedure, abridged:
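MT-4 cells (1 × 10^4 cells/mL) in fresh medium infected with X4LAI.04 stock, 10 μL (0.7 ng p24) per mL of cell suspension. Mixed with medium carrying compound dilutions and kept at 37°C. After 3 days, p24 was measured in culture supernatants.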

Another series relates to CCRF-CEM. The experiment in a line: Cytotoxicity against human CEM cells assessed as decrease in cell viability. The series is classed as cell-based.
The subject of series [8] is MT4. Kind of series: Cytotoxicity against human MT4 cells assessed as inhibition of cell proliferation. The class given is cell-based.

Molecules are shown by their SMILES.

We go through ten molecules from ChEMBL document CHEMBL1153518 (J Med Chem, 2009).

Turning to `C[C@H](NP(=O)(OCCOCn1cnc2c(=O)[nH]c(N)nc21)Oc1cccc2ccccc12)C(=O)OCc1ccccc1` (some centres not stated), the IC50 was greater than 150 µM in the series on MT4 [1] and 20 µM in the series on HEL. Also, the EC50 was determined as 2 µM in the series on Human alphaherpesvirus 1 [2]; 1.4 µM with Human alphaherpesvirus 2; 10 µM in the series on Human alphaherpesvirus 1 [3]; 15 µM in series [5]; 8.9 µM in series [6]; 0.8 µM in series [7]. Further, the MCC in [4] is no less than 20 µM.

With `CC(C)(NP(=O)(OCCOCn1cnc2c(=O)[nH]c(N)nc21)Oc1cccc2ccccc12)C(=O)OCc1ccccc1` (configuration not stated), the EC50 in the series with Human alphaherpesvirus 1 [2] was 2.4 µM; in the series on Human alphaherpesvirus 2, 1.6 µM; in the series with Human alphaherpesvirus 1 [3], 3.2 µM; in series [5], no less than 100 µM; in series [6] it was 79 µM. The MCC in series [4] was greater than 50 µM. Moreover, the IC50 with HEL and in the series on CCRF-CEM was greater than 100 µM in each case.

Turning to `CC(C)(NP(=O)(OCCOCn1cnc2c(=O)[nH]c(N)nc21)Oc1ccccc1)C(=O)OCc1ccccc1` (configuration not stated), the IC50 is greater than 150 µM with MT4 [1] and greater than 100 µM with CCRF-CEM. The EC50 is 1.4 µM in the series with Human alphaherpesvirus 1 [2]; 0.8 µM in the series with Human alphaherpesvirus 2; 5.5 µM in the series with Human alphaherpesvirus 1 [3]; greater than 100 µM in series [6]; 7 µM in series [7]. Besides, the MCC in series [4] is greater than 100 µM. Further, the CC50 in the series on MT4 [8] is greater than 150 µM.

Take `Nc1nc2c(ncn2COCCOP(=O)(Oc2ccccc2)N2CCC[C@H]2C(=O)OCc2ccccc2)c(=O)[nH]1` (some centres not stated): the EC50 with Human alphaherpesvirus 1 [2] was greater than 100 µM; in the series with Human alphaherpesvirus 2, greater than 100 µM; in the series on Human alphaherpesvirus 1 [3], greater than 100 µM; in series [5] it was greater than 20 µM; in series [6], greater than 20 µM. Besides, the MCC in [4] was greater than 100 µM. For the same molecule, the IC50 with HEL and in the series on CCRF-CEM was greater than 100 µM throughout.

For `CCCOC(=O)[C@H](C)NP(=O)(OCCOCn1cnc2c(=O)[nH]c(N)nc21)Oc1cccc2ccccc12` (some centres not stated), the EC50 amounted to 5.5 µM in the series with Human alphaherpesvirus 1 [2]; 1.9 µM in the series on Human alphaherpesvirus 2; 16 µM in the series with Human alphaherpesvirus 1 [3]; 6.6 µM in series [5]; 24 µM in [6]; 10 µM in series [7]. For the same molecule, the MCC in [4] is no less than 50 µM. For the same molecule, in the series with HEL, the IC50 amounted to 68 µM.

For the molecule `CC(C)C[C@H](NP(=O)(OCCOCn1cnc2c(=O)[nH]c(N)nc21)Oc1ccccc1)C(=O)OCc1ccccc1` (some centres not stated), the half-inhibitory concentration (IC50) with MT4 [1] is greater than 150 µM; with CCRF-CEM, greater than 20 µM. Besides, the EC50 was 0.8 µM with Human alphaherpesvirus 1 [2]; 0.7 µM with Human alphaherpesvirus 2; 1.4 µM in the series on Human alphaherpesvirus 1 [3]; greater than 20 µM in series [5]; greater than 20 µM in series [6]; 0.8 µM in series [7]. Further, the MCC in series [4] was greater than 100 µM. For the same molecule, in the series on MT4 [8], the CC50 stood at 17 µM.

`CN(C)/C=N/c1nc2c(ncn2COCCOP(=O)(NC(C)(C)C(=O)OCc2ccccc2)Oc2cccc3ccccc23)c(=O)[nH]1` (configuration not stated): the IC50 in the series on MT4 [1] worked out at 140 µM; with CCRF-CEM, 40 µM. Besides, the EC50 in series [5] was greater than 20 µM; in series [6], greater than 20 µM; in series [7], 15 µM. Moreover, the CC50 with MT4 [8] worked out at 45 µM.

Regarding `CN(C)/C=N/c1nc2c(ncn2COCCOP(=O)(NC(C)(C)C(=O)OCc2ccccc2)Oc2ccccc2)c(=O)[nH]1` (configuration not stated), the IC50 in the series on MT4 [1] is greater than 150 µM; with CCRF-CEM it was greater than 100 µM. Further, the EC50 in series [5] was greater than 100 µM; in series [6] it was greater than 100 µM; in series [7], 70 µM. Further, the CC50 with MT4 [8] was greater than 150 µM.

With `Nc1nc2c(ncn2COCCOP(=O)(NC(Cc2ccccc2)C(=O)OCc2ccccc2)Oc2ccccc2)c(=O)[nH]1` (configuration not stated), the EC50 stood at 17 µM with Human alphaherpesvirus 1 [2]; 8 µM with Human alphaherpesvirus 2; 26 µM in series [5]; 34 µM in [6]; 16 µM in [7]. The MCC in series [4] was greater than 50 µM. Moreover, the IC50 with HEL came to 87 µM.

On to `COC(=O)[C@@H](NP(=O)(OCCOCn1cnc2c(=O)[nH]c(/N=C/N(C)C)nc21)Oc1cccc2ccccc12)C(C)C` (some centres not stated), for which the IC50 was greater than 150 µM with MT4 [1] and greater than 100 µM with CCRF-CEM. Moreover, the values for the EC50 in series [5], in series [6] and in series [7] were greater than 100 µM, greater than 100 µM and greater than 150 µM, respectively. Also, the CC50 with MT4 [8] was greater than 150 µM.
